An excerpt weighted towards active compounds, which were near 3.2% of everything screened.
LEDGF integ inh – blocks HIV-1 LEDGF/p75-dependent DNA integration | inhibition, % at 3.7 µM | TR-FRET IN-LEDGF/p75 DNA integration, Eu/Cy5 | AID 743269 | actives 0.64% (n = 370,000);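 active = inhibition above the screen-wide mean plus 3 SD, cut at about 13% in these data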;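 note: signal is the Cy5 over europium emission ratio at 671 and 618 nm; 0% = plate median of compound wells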
rCAG binder – r(CAG) repeat RNA binding. TO-PRO-1 dye displacement fluorescence. inhibition, % at 3 µM. actives 1.3% (n = 370,000);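 active = inhibition above the plate cutoff, the mean of all test compounds on that plate plus 3 SD, cut at about 35% in these data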;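 note: 0% = DMSO alone and 100% = 100 µM mitoxantrone as full dye displacement; higher means more dye released from RNA so lower well fluorescence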
PRMT1 FP inh – inhibitors of human PRMT1; AID 652257; actives 1.3% (n = 370,000); inhibition, % at 2.79 µM; recombinant PRMT1, activity-based probe fluorescence polarization; Q99873;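 active = inhibition above about 21% made by adding two undisclosed values, limit read from the data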
DAGLB inh – blocks human DAGLB lipase activity; Q8NCG7; HEK293T DAGLB membrane lysate, EnzChek fluorogenic substrate; inhibition, % at 5.17 µM; actives 0.059% (n = 340,000); in the data active = inhibition above about 34%;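 note: 0% = enzyme with vehicle and 100% = wells lacking enzyme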
ABHD4 inh – inhibitors of mouse ABHD4. purified mABHD4, FP-Rh probe fluorescence polarization. inhibition, % at 8.92 µM. actives 0.54% (n = 370,000);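 active = inhibition exceeding the mean over every tested compound plus 3 SD, cut at about 30% in these data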;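 note: 0% = plate median of compound wells and 100% = S159A mutant with DMSO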
Target sequence (Q8VD66 whole entry, looked up): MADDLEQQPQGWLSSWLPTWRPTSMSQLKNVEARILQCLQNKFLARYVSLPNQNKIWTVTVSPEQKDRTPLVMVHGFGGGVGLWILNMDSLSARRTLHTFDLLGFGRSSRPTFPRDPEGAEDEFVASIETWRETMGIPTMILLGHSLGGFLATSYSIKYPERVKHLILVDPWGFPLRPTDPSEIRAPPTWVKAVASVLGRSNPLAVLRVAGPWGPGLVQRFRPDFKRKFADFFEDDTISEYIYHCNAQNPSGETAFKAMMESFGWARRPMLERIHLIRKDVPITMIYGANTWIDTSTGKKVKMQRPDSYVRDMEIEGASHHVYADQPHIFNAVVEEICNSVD
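Test system: mouse ABHD4 enzyme, wild type. Reagent: FP-Rh fluorescent activity-based probe, added after compound pre-incubation. Timing: pre-incubation 45 min, probe exposure 60 min, at 25 °C. Technique: FP readout, ex 525 nm / em 598 nm. Benchmarks: high control S159A mutant with DMSO, low control median of compound wells.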
HTRA1 inh – blocks human HTRA1 serine peptidase | Q92743 | recombinant HTRA1, FP-rhodamine activity-based probe, fluorescence polarization | inhibition, % at 5.96 µM | actives 0.5% (n = 340,000); in the data active = inhibition above about 36%;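 note: 0% = enzyme with DMSO and 100% = wells lacking enzyme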
rCAG bind conf – r(CAG) RNA repeat binding, confirmation | shares compounds with rCAG binder | AID 652065 | actives 70% (n = 4,300) | inhibition, % at 3 µM | TO-PRO-1 dye displacement fluorescence;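 active = inhibition above a per-plate cutoff, the mean inhibition of sample wells plus 3 SD, cut at about 35% in these data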;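 note: loss of TO-PRO-1 fluorescence as compound displaces dye from 1x1 AA loop RNA; 0% = DMSO only wells and 100% = 100 µM mitoxantrone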
dCAG dye counter – counter-screen for rCAG RNA binders: DNA CAG dye complex inhibitors. shares compounds with rCAG binder. d(CAG) DNA oligo TO-PRO-1 dye displacement, fluorescence. inhibition, % at 3 µM. actives 94% (n = 4,300);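 active = inhibition above its plate's cutoff, the mean test-well inhibition plus 3 SD, cut at about 4.8% in these data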;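 note: 0% = DNA dye mix with DMSO and 100% = 100 µM mitoxantrone; hits displace the dye from DNA and so lower well fluorescence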
Active calls of the source: *; · = not tested or not shown.

SMILES | LEDGF integ inh | rCAG binder | PRMT1 FP inh | DAGLB inh | ABHD4 inh | HTRA1 inh | rCAG bind conf | dCAG dye counter
Cc1ccc(S(=O)(=O)Oc2ccc(/C=N/N=C3/NC(=O)C(CC(=O)O)S3)cc2)cc1 (configuration not stated) | 4.3 | 31.1 | -4.3 | · | -0.3 | · | · | ·
CC1CCCCC1NC(=O)COCc1cc(-c2cccs2)on1 (configuration not stated) | -0.4 | -4.4 | -0.8 | -2.5 | 3.0 | 2.5 | · | ·
COc1ccc(Cl)cc1NC(=O)C(C)OC(=O)c1ccc(NS(=O)(=O)c2ccc3[nH]c(=O)[nH]c3c2)cc1 (configuration not stated) | 4.1 | 39.0* | 3.3 | 2.9 | -108.0 | -89.6 | 48.6* | 16.5*
O=C(O)COc1ccc(/C=C/c2ccc3cccc([N+](=O)[O-])c3n2)cc1 | 2.3 | 37.2* | 10.5 | 4.7 | -16.6 | -5.0 | 27.1 | 8.4*
COC(=O)C1=C(C)NC(C)=C(C(=O)OC)C1c1ccccc1OCc1c(C)no[n+]1[O-] | -2.8 | -2.5 | 1.7 | -2.5 | 1.7 | -6.3 | · | ·
COc1ccc(N2CCN(C(=O)COCC(=O)O)CC2)cc1 | 2.7 | -3.0 | 0.5 | -0.7 | 6.2 | 5.2 | · | ·
CCOc1ccc(-n2c(SCC(=O)Nc3ccc(S(=O)(=O)Nc4nccs4)cc3)nnc2-c2ccccc2)cc1 | -0.5 | 80.3* | 1.6 | · | -54.2 | · | 72.5* | 38.4*
O=C(O)CN1C(=O)/C(=C\c2cc(Br)ccc2OCc2ccccc2Cl)SC1=S | 4.4 | 77.8* | 13.0 | 16.3 | -16.8 | -111.6 | 93.2* | 74.8*
COc1ccccc1CNC(=O)c1ccncc1 | -3.2 | -2.6 | 3.4 | 0.4 | 3.3 | 1.7 | · | ·
CC1CCCCC1NC(=O)CN(C)S(=O)(=O)c1ccc2c(c1)c(=O)n(C)c(=O)n2C (configuration not stated) | 2.9 | -1.2 | -3.4 | 0.8 | -1.2 | 1.7 | · | ·
O=c1cc(-c2ccccc2)nc2c(-c3ccccc3)c(C(F)(F)F)[nH]n12 | 2.3 | 91.8* | 0.7 | · | -27.6 | · | 76.8* | 41.6*
C/C(=N\NC(=O)c1cccc(S(=O)(=O)Nc2ccccc2Cl)c1)c1ccco1 | 3.0 | 47.8* | -3.5 | 1.4 | -15.4 | -7.3 | 18.1 | 6.8*
COc1ccc(N2CCN(c3nc4ccccc4nc3NS(=O)(=O)c3ccccc3)CC2)cc1 | -3.4 | 57.0* | 0.0 | 6.5 | 0.5 | 5.4 | 62.1* | 24.2*
CCOC(=O)CC(=O)CSc1nc2c(sc(=S)n2-c2ccc(OCC)cc2)c(=O)[nH]1 | 1.8 | 61.2* | 2.6 | 18.1 | -0.4 | -9.8 | 53.3* | 18.8*
Cc1ccc(-c2cc(C(F)F)n3ncc(C(=O)Nc4c(C)nn(Cc5ccccc5Cl)c4C)c3n2)cc1 | -0.7 | 2.4 | 2.1 | -2.5 | 0.2 | -1.6 | · | ·
CC(C)(C)c1ccc(OCC(=O)Nc2ccc(C(=O)Nc3ccccc3C(=O)O)cc2)cc1 | -0.1 | 42.6* | -4.7 | 4.8 | -20.3 | -20.9 | 88.2* | 67.3*
COc1ccc(C(=NNc2ccccc2C(=O)O)c2ccc(OC)cc2)cc1 | -2.5 | 82.9* | 0.8 | 12.2 | 9.1 | 15.3 | 66.5* | 25.8*
Cc1ccc(SC[C@H](CC(C)C)N2CCN(CCc3ccccc3)CCC2=O)cc1 | 3.5 | -4.5 | 0.7 | -40.4 | -13.4 | -46.8 | · | ·
Cc1ccsc1CN(C)CC(=O)Nc1ccc([N+](=O)[O-])cc1Cl | 1.2 | 0.3 | -0.2 | -16.9 | 2.5 | -4.8 | · | ·
CCN1/C(=C/c2ccc3cc(C)ccc3[n+]2C)Sc2ccc3sccc3c21 | 4.2 | 11.5 | -0.5 | 2.4 | -116.7 | -0.2 | · | ·
NC(=O)CC(NC(=O)Cc1ccc(Br)cc1)c1ccc(NCCOc2ccccc2)c([N+](=O)[O-])c1 (configuration not stated) | 0.4 | 8.1 | -0.7 | 18.8 | 0.1 | -5.3 | · | ·
O=C1C(Cl)=C(NS(=O)(=O)c2ccc([N+](=O)[O-])cc2)C(=O)c2ccccc21 | -1.1 | 38.2* | 10.8 | 27.3 | 30.4* | 13.0 | 23.6 | 5.3*
CC(=O)NCCn1c(C)cc2ccccc21 | 1.5 | 2.7 | 4.8 | 1.4 | 0.3 | 4.1 | · | ·
C=CCN(c1ccccc1)S(=O)(=O)c1cccc(C(=O)Nc2nnc(SCC)s2)c1 | -3.0 | 51.6* | -1.5 | 4.5 | -14.5 | -3.1 | 57.7* | 17.1*

Screening data from PubChem.
